Test results taken from PubChem BioAssay AID1325 (NMMLSC, 2008).
Screen size: about 190,000 compounds; about 200 (0.11%) were called active.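 How the source made its calls: active means inhibition above 80%; inactive means the rest.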 The list comes from a sample in which actives are over-represented; it also holds similar structures and randomly drawn compounds.

Each molecule was assayed against Broad substrate specificity ATP-binding cassette transporter ABCG2 (Homo sapiens) (UniProt Q9UNQ0) (assay: blockers of JC-1 export by ABCG2 – multiplex with ABCB1, IgMXP3 cells, flow cytometry, primary screen (AID 1325;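 further: 0% = DMSO and 100% = nicardipine control wells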)). Conditions: JC-1 efflux, at 6.6 µM, hits give high values.
Chain of Broad substrate specificity ATP-binding cassette transporter ABCG2 (Homo sapiens) (Q9UNQ0 whole entry, looked up): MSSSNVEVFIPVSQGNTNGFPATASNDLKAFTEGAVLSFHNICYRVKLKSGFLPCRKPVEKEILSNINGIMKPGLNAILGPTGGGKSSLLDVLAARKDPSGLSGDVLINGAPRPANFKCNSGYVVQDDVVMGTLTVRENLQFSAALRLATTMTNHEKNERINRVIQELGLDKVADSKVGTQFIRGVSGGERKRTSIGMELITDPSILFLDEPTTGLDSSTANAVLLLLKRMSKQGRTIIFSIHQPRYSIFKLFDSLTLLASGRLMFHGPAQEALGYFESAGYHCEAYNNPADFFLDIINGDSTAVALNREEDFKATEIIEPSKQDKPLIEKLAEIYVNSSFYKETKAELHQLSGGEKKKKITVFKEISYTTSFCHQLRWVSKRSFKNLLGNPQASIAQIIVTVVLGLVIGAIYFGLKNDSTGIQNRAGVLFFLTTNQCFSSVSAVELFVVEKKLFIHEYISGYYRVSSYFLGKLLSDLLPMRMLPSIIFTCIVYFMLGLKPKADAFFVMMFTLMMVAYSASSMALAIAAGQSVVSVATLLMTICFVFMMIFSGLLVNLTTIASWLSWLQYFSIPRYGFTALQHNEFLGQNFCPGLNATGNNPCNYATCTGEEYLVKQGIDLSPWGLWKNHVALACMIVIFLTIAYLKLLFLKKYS
How it was run: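 Test system: IgMXP3 cells (ABCG2) mixed with DDAO far-red-labelled CCRF-Adr cells (ABCB1). Reagent: JC-1 transporter substrate. Compound dosing: single test compound dose, 6.6 µM final. Times: 10 min compound exposure, 25 °C. Detection: flow cytometry of retained JC-1 fluorescence. Read-out basis: efflux inhibition in percent versus controls. Controls: nicardipine and DMSO wells.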
`CN(C)C(=O)Oc1cc(=O)n2c3c(cccc13)CCC2` was tested, and the inhibition was 8.26% (inactive). For `COC(=O)COc1cc(C)cc2oc(=O)c3c(c12)CCCC3`, the inhibition was 85.8% (active). With `Cc1cc(OCc2cc(C(=O)O)oc2C)c2c3c(c(=O)oc2c1)CCCC3` the inhibition was -0.16% (inactive). In the case of `Cc1ccc(-c2nc3ccccc3c(=O)n2-c2ccc(Br)cn2)cc1`, the inhibition is reported as 4.52% (inactive). `COc1ccc(-c2nn(CCC#N)cc2C(=O)O)cc1` was tested, and the inhibition was 12.1% (inactive).
